Screening data from PubChem BioAssay.
Mdm2-MdmX inh: inhibitors of human Mdm2-MdmX association, primary screen, cell-based, luminescence, split luciferase, SaOS-2, uHTS | Protein Mdm4 (Homo sapiens) + E3 ubiquitin-protein ligase Mdm2 (Homo sapiens), … | SaOS-2 split-luciferase Mdm2/MdmX complementation | inhibition, % at 8 µM | 3% of 330,000 active | AID 485346, 2010;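 active = inhibition of at least 50% at 8 µM in the primary screen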
UPR CHOP act: activators of apoptotic CHOP UPR arm, primary screen, cell-based, CHO-CHOP luciferase reporter, luminescence, uHTS. 0.34% of 330,000 active. activation, % at 10 µM. UPR activation; percent of tunicamycin response over DMSO baseline. AID 449763, 2010;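 active = at 10 µM dose, activation of 40% or more, normalized to positive control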
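System: CHO-CHOP luciferase reporter cell line | Buffer or medium: F12 medium containing 10% fetal bovine serum | Doses: One dose, 10 µM in 0.5% DMSO | Times: 6 h compound exposure at 37 °C after overnight seeding | Signal: Luciferase luminescence | Read-out: % activation vs tunicamycin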
UBC13 inh: UBC13 polyubiquitin chain formation inhibitors, primary screen, biochemical, TR-FRET, uHTS; Ubiquitin-conjugating enzyme E2 N (Homo sapiens), P61088; inhibition, % at 20 µM; 0.47% of 330,000 active; AID 485273, 2010; in the data active = inhibition above about 45%, passing the limit was not always enough
Apaf1 inhib: inhibitors of human Apaf-1 apoptosome, primary screen, biochemical, DEVD-Rh110 fluorescence, uHTS | Apoptotic protease-activating factor 1 (Homo sapiens), O14727 | reconstituted apoptosome caspase-3 activity | inhibition, % at 20 µM | 0.71% of 330,000 active | AID 489030, 2010; active = inhibition of at least 40% at 20 µM
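Assay system: Apoptosome proteins | Medium: pH 7.5 Hepes buffer with CHAPS, BSA, DTT | Also added: Cytochrome c and DEVD-Rh110 substrate | Times: 30 min plus 50 min, RT | Detection: Rhodamine 110 fluorescence at Ex 480/Em 540 nm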
UPR XBP1 act: activators of adaptive XBP1 UPR arm, primary screen, cell-based, CHO-XBP1 luciferase reporter, luminescence, uHTS; IRE1-XBP1 UPR activation; percent of tunicamycin response, DMSO as zero; activation, % at 20 µM; 0.33% of 330,000 active; AID 463104, 2010;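 active = versus positive control, 20 µM dose yields 30% or more activation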
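Signal: luciferase luminescence; Assay system: CHO-XBP1 luciferase reporter cells; Amount: one thousand reporter cells per well; Dosing: 20 µM single concentration, DMSO 1%; Benchmarks: high control tunicamycin 10 µg/mL final, low control DMSO vehicle only; Schedule: 6 h compound exposure at 37 °C, 5% CO2; Evaluation: percent activation relative to tunicamycin reference.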
Mdm2-MdmX conf: Mdm2-MdmX complex disruptors, retested hits, confirmation, luminescence, single concentration; shares compounds with Mdm2-MdmX inh; Mdm2-MdmX binding, luminescent assay; inhibition, % at 8 µM; 55% of 10,000 active; AID 489028, 2010; in the data active = inhibition above about 40%
FLuc counter: full-length luciferase signal inhibition, confirmation, counter-screen for Mdm2/MdmX interaction inhibitor project, cell-based, single concentration, SaOS-2. SaOS-2 full-length luciferase counterscreen, luminescence. 77% of 6,200 active. shares compounds with Mdm2-MdmX inh. inhibition, % at 8 µM;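 active = mean inhibition at 8 µM reaching about 37%, which flags the compound as non-specific, limit read from the data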;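 note: p53-null SaOS-2 cells with luciferase driven by a doxycycline-inducible promoter; compound on cells about two nights before reading with doxycycline added after day one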
Hits are given with their value; i = inactive; nt = no result given. The list is not random: actives were taken first. Their share in the collection is about 4.1%.

SMILES | Mdm2-MdmX inh | UPR CHOP act | UBC13 inh | Apaf1 inhib | UPR XBP1 act | Mdm2-MdmX conf | others
COc1cc(/C=N/NC(=Nc2ccc(C)cc2)c2nc3ccccc3s2)ccc1O | 83 | i | i | i | i | 79 | FLuc counter=51
O=S(=O)(c1ccc(Br)s1)N1CCN(c2ccc(F)cc2)CC1 | i | i | i | i | i | nt
CCC(=O)NNC(=S)NC(=O)c1ccc(C)cc1 | i | i | i | i | i | nt
Cc1nn(-c2ccccc2)c(C)c1[N+](=O)[O-] | i | i | i | i | i | nt
CC(=O)Nc1ccc(-c2cc(-c3ccc(NC(C)=O)cc3)nc(-c3ccc(NC(C)=O)cc3)n2)cc1 | i | i | i | i | i | nt
Cc1cc2nc(-c3ccc(SCC(=O)N4CCc5ccccc54)nc3)[nH]c2cc1C | 98 | i | i | i | i | 42 | FLuc counter=65
Cc1cccc(COCC(Cc2ccccc2)N2CCN(C(=O)c3cc(Cl)cc(Cl)c3)CCC2=O)c1 (stereo unspecified) | 50 | i | i | i | i | i
O=C(Nc1cc(Cl)ccc1O)c1snnc1-c1ccccc1 | 93 | i | i | i | i | 58 | FLuc counter=i
N=c1c2c(-c3ccccc3)c(-c3ccccc3)n(Cc3ccco3)c2ncn1CCO | 82 | i | i | i | i | 61 | FLuc counter=57
CN(C)S(=O)(=O)c1cccc(NC(=O)CSc2nc3c(cc2C#N)C(=O)CC(C)(C)C3)c1 | 57 | i | i | i | i | 51 | FLuc counter=52
Cc1ccc(NC(=O)c2nc(S(=O)(=O)Cc3ccccc3)ncc2Cl)cc1 | 81.7 | i | i | i | i | 63.3 | FLuc counter=51.5
COc1cc(C(=O)Nc2ccc(N3CCCS3(=O)=O)cc2)c([N+](=O)[O-])cc1OC | i | i | i | i | i | nt
COc1cccc(CN2CC(C(=O)N(C)Cc3ccnc4ccccc34)CCC2=O)c1 (stereo unspecified) | i | i | i | i | i | nt
CC(C)c1ccc(CN2CCC(Oc3ccc(C(=O)N4CCCC4)cc3)CC2)cc1 | i | i | i | i | i | nt
CC(Sc1nnc(Cc2ccccc2)n1C)C(=O)NC1CC1 (stereo unspecified) | i | i | i | i | i | nt
Cc1ccc(/C=C2/SC(=S)N(CCCC(=O)Nc3ccc(O)cc3)C2=O)cc1 | 92 | i | i | i | i | 94 | FLuc counter=54
COCCN(C(=O)COC(=O)/C=C/c1ccccc1Cl)c1c(N)n(Cc2ccccc2)c(=O)[nH]c1=O | i | i | i | i | i | nt
COc1ccc(CNC(=O)C[C@H]2C[C@H](C(=O)N3CCCCC3)[C@@]3(CCc4ccccc4)c4[nH]c5ccc(Cl)cc5c4CCN3C2=O)cc1OC | 55.1 | i | nt | i | i | i
Cc1cc(C)nc(N/C(=N\S(=O)(=O)Cc2ccccc2)Nc2ccccc2Br)n1 | 51.7 | i | i | i | i | 55.2 | FLuc counter=104.1
CN1CCN(S(=O)(=O)c2ccc(Sc3nnnn3-c3ccccc3)c([N+](=O)[O-])c2)CC1 | 88 | i | i | i | i | 77 | FLuc counter=56
CCN(c1cccc(C)c1)S(=O)(=O)c1cc2c3c(c1)CCC(=O)N3CCC2 | i | i | i | i | i | nt
COc1cc(NC(=O)c2ccc(Cl)cc2Cl)ccc1-c1cc2ccccc2oc1=O | 57 | i | i | i | 40 | i
Cc1ccc(C23CC4CC(CC(NC(=O)NCCN(C)C)(C4)C2)C3)cc1 | i | i | i | i | i | nt
CSc1ccc2c(c1)N(CCC1CCCCN1C)c1ccccc1S2 (stereo unspecified) | 94 | i | 72 | 55 | i | i
CC(C)C(=O)NC(c1ccco1)c1ccc2cccnc2c1O (stereo unspecified) | 82.0 | i | i | i | i | 63.9 | FLuc counter=i
SMILES | Mdm2-MdmX inh | UPR CHOP act | UBC13 inh | Apaf1 inhib | UPR XBP1 act | Mdm2-MdmX conf | others
COc1ccc(CCNC(=O)C/C(C)=N/NC(=O)c2cnccn2)cc1 | i | i | i | i | i | nt
CCOC(=O)c1c(C)[nH]c(C)c1S(=O)(=O)NCCN1CCN(c2cc(Cl)ccc2C)CC1 | 59.0 | i | i | i | i | i
CCCCn1c(=O)[nH]c(=O)c2c(C(=O)OCC)cc(-c3ccc(OC(F)F)cc3)nc21 | 56.7 | i | i | i | i | i
COc1cc(OC)c(NC(=S)NCc2ccc(F)cc2)cc1Cl | i | i | i | i | i | nt
O=C(C1=C[C@@H](c2ccc(Br)cc2)C[C@@H](OCCCCO)O1)N1CCN(Cc2ccccc2)CC1 | 55 | i | i | i | i | 50 | FLuc counter=66
Cc1c(CN2CCC(CO)(Cc3cccc(C(F)(F)F)c3)CC2)c2ccccc2n1C | 67.7 | i | i | i | i | 42.4 | FLuc counter=70.5
CCC1(CC)N=C(c2ccccc2)C(=S)N1 | i | i | i | i | i | nt
Cc1ccc(CNC(=O)CC2C(=O)Nc3c2c(=O)n(C)c(=O)n3Cc2ccccc2)cc1 (stereo unspecified) | i | i | i | i | i | nt
COc1ccc(N=CC2=C(Nc3ccc(OC)cc3)c3c(C)nn(-c4ccccn4)c3CC2)cc1 | 90 | 59 | i | 93 | i | 72 | FLuc counter=i
O=C(CN1C(=O)NC2(CCCC2)C1=O)OCc1c(F)cccc1Cl | i | i | i | i | i | nt
Cc1ccc(S(=O)(=O)N2C(=O)[C@@H]3Cc4ccccc4CN3C2=O)cc1 | i | i | i | i | i | nt
Cc1ccc(N/C(N)=N/c2nc(C)cc(C)n2)cc1 | i | i | i | i | i | nt
COCCCN1CCN(C2Cc3ccccc3Sc3ccc(Cl)cc32)CC1 (stereo unspecified) | i | i | i | i | i | nt
CCOC(=O)c1[nH]c(C)c(C(=O)N2CCN(c3ccccc3)CC2)c1C | i | i | i | i | i | nt
O=C(N/N=C\c1ccc(O)c([N+](=O)[O-])c1)C1COc2ccccc2O1 (stereo unspecified) | i | i | i | i | i | nt
Cc1cccc(N(C(=O)c2snc(C(N)=O)c2N)C(C(=O)NCC2CCCO2)c2ccc3ncccc3c2)c1 (stereo unspecified) | i | i | i | i | i | nt
